Laboratory results from ChEMBL document CHEMBL1811873, “Peroxisome proliferator-activated receptor agonists with phenethylphenylphthalimide skeleton derived from thalidomide-related liver X receptor antagonists: relationship between absolute configuration and subtype selectivity” (Bioorg Med Chem, 2011).
The source made the active and inactive calls. No cut-off for these calls is given here.

Key:
[1] = biological target: T1, Bile acid receptor (Homo sapiens) (UniProt Q96RI1); assay: Antagonist activity at FXR transfected in HEK293 cells by luciferase reporter gene assay; type: functional, cell-based
T1 sequence (whole entry): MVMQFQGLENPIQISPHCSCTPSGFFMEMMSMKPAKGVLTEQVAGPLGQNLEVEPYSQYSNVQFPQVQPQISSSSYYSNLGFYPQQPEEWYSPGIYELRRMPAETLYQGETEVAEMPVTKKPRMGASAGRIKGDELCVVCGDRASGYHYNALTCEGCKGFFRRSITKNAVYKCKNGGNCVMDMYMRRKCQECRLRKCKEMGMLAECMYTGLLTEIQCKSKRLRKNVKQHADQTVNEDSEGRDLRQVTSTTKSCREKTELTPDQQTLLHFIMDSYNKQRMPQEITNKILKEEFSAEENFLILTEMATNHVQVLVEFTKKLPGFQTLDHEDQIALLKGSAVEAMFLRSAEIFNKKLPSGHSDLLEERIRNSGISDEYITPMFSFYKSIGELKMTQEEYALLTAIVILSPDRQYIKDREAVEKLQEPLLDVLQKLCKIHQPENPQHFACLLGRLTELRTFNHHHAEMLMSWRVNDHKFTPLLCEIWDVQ

[2] = biological target: T2, Peroxisome proliferator-activated receptor gamma (Homo sapiens) (UniProt P37231); assay: Agonist activity at PPARgamma expressed in HEK293 after 8 hrs by luciferase reporter gene assay relative to ciglitazone; type: functional, cell-based
T2 sequence (whole entry): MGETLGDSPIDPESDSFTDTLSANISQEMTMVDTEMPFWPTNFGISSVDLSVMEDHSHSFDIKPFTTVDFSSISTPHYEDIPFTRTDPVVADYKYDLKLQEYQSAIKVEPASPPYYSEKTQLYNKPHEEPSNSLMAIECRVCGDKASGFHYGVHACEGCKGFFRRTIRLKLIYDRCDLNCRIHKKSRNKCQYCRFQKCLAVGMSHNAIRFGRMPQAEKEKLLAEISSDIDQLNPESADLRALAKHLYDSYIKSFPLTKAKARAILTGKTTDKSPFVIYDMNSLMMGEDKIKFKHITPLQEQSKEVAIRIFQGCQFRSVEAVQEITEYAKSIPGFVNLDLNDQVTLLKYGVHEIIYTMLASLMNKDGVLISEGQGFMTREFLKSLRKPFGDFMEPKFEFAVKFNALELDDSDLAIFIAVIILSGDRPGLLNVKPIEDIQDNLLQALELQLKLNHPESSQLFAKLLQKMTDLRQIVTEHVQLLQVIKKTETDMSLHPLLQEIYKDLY
In short: (§1)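 GAL4N-hPPAR LBD chimera with TK-MH100x4-LUC reporter in calcium-phosphate-transfected HEK293 (DMEM, 5% FBS), compounds added 8 h post-transfection. Luciferase was normalized to β-galactosidase. Percent efficacy (Emax) was taken at the maximal stimulatory response relative to 10 µM fenofibric acid (PPARα), 100 nM GW501516 (PPARδ) or 10 µM ciglitazone (PPARγ). Triplicate, at least twice.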

[3] = biological target: T1, Bile acid receptor (Homo sapiens); assay: Agonist activity at FXR transfected in HEK293 cells by luciferase reporter gene assay; type: functional, cell-based
[4] = biological target: T3, Peroxisome proliferator-activated receptor gamma (Homo sapiens, UniProt P37231); assay: Agonist activity at PPARgamma expressed in HEK293 after 8 hrs by luciferase reporter gene assay; type: functional, cell-based
T3 sequence (P37231 whole entry): T2 sequence (whole entry)
In short: (§2)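 HEK293 cells grown in DMEM with 5% FBS at 37 °C in 5% CO2 were calcium-phosphate co-transfected with CMX-GAL4N-hPPAR LBD (subtype-specific), TK-MH100x4-LUC reporter and CMX β-galactosidase for normalization. Compounds were added 8 h post-transfection. Luciferase was read by luminometer and β-galactosidase by plate reader. Values are normalized averages; triplicate, repeated at least twice.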

[5] = biological target: T4, Peroxisome proliferator-activated receptor alpha (Homo sapiens, UniProt Q07869); assay: Agonist activity at human PPARalpha expressed in HEK293 after 8 hrs by luciferase reporter gene assay; type: functional, cell-based; in short: as §2
T4 sequence (Q07869 whole entry): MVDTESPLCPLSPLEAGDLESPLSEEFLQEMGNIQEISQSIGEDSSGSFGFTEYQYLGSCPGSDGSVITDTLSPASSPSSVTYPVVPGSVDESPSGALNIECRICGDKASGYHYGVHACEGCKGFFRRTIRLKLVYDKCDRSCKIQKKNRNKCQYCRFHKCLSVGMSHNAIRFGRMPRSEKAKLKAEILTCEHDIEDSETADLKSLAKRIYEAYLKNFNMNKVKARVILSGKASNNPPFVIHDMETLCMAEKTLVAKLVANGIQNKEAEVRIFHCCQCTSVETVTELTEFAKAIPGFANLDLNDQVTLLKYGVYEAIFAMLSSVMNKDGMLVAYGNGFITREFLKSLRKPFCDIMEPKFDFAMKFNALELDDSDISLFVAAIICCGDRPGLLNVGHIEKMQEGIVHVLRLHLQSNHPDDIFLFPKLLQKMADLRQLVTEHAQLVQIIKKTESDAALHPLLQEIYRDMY

[6] = biological target: T5, Peroxisome proliferator-activated receptor alpha (Homo sapiens) (UniProt Q07869); assay: Agonist activity at human PPARalpha expressed in HEK293 after 8 hrs by luciferase reporter gene assay relative to fenofibric acid; type: functional, cell-based; in short: as §1
T5 sequence (whole entry): T4 sequence (Q07869 whole entry)

[7] = biological target: T6, Peroxisome proliferator-activated receptor delta (Homo sapiens, UniProt Q03181); assay: Agonist activity at PPARdelta expressed in HEK293 after 8 hrs by luciferase reporter gene assay; type: functional, cell-based; in short: as §2
T6 sequence (Q03181 whole entry): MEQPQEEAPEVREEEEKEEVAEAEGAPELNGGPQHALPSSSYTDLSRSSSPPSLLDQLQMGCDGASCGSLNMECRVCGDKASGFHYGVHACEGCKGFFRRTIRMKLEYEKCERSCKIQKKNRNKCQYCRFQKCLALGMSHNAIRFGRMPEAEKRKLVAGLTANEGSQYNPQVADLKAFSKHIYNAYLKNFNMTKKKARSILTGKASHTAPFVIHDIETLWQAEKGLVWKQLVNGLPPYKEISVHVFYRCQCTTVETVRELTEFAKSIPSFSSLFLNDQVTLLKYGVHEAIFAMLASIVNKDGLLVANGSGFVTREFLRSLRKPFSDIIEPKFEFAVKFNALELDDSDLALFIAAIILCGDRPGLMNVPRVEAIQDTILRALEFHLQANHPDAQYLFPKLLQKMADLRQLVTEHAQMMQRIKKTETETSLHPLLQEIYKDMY

[8] = biological target: T7, Peroxisome proliferator-activated receptor delta (Homo sapiens) (UniProt Q03181); assay: Agonist activity at human PPARdelta expressed in HEK293 after 8 hrs by luciferase reporter gene assay relative to GW501516; type: functional, cell-based; in short: as §1
T7 sequence (whole entry): T6 sequence (Q03181 whole entry)

[9] = biological target: T8, Oxysterols receptor LXR-alpha (Homo sapiens) (UniProt Q13133); assay: Agonist activity at LXR; type: functional
T8 sequence (whole entry): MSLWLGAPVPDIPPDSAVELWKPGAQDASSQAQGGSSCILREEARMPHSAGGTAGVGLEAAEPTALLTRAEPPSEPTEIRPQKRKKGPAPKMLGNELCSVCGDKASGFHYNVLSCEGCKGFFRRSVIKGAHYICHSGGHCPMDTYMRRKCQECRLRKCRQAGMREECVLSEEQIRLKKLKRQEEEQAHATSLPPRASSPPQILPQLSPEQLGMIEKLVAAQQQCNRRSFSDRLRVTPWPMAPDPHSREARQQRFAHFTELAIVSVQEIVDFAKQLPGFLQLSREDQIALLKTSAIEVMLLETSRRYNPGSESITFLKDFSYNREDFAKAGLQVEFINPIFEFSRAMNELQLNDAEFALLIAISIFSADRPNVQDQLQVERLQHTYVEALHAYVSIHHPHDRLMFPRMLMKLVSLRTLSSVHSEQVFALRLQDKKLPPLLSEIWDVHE

[10] = biological target: T8, Oxysterols receptor LXR-alpha (Homo sapiens); assay: Antagonist activity at LXR; type: functional

SMILES	Activity [1]	Emax [2] [%]	Activity [3]	EC50 [4] [µM]	EC50 [5] [µM]	Emax [6] [%]	EC50 [7] [µM]	Emax [8] [%]	Activity [9]	Activity [10]
CCC(Cc1ccc(CCc2ccc(N3C(=O)c4ccccc4C3=O)cc2)cc1)C(=O)O (stereo not given)	inactive	42	inactive	11	6.6	72	14	22	–	–
CC[C@@H](Cc1ccc(CCc2ccc(N3C(=O)c4ccccc4C3=O)cc2OC)cc1)C(=O)O	–	102	–	7.1	8.9	66	7.3	41	–	–
CCC(Cc1ccc(CCc2ccc(N3C(=O)c4ccccc4C3=O)cc2OC)cc1)C(=O)O (racemic)	inactive	78	inactive	8.5	3.4	73	11	24	–	–
O=C(O)CCc1ccc(CCc2ccc(N3C(=O)c4ccccc4C3=O)cc2)cc1	inactive	7	inactive	–	11	53	13	27	inactive	inactive
O=C(O)COc1ccc(CCc2ccc(N3C(=O)c4ccccc4C3=O)cc2)cc1	inactive	6	inactive	–	29	29	62	10	inactive	inactive
CCCOc1cc(N2C(=O)c3ccccc3C2=O)ccc1CCc1ccc(CC(CC)C(=O)O)cc1 (racemic)	inactive	26	inactive	6.9	1.7	70	2.9	40	–	–
O=C(O)CCCOc1ccc(CCc2ccc(N3C(=O)c4ccccc4C3=O)cc2)cc1	inactive	31	inactive	12	–	0	–	1	inactive	inactive
CCCOc1cc(N2C(=O)c3ccccc3C2=O)ccc1CCc1ccc(C[C@H](CC)C(=O)O)cc1	–	36	–	5.2	1.7	87	1.8	54	–	–
O=C(O)CCCCCCc1ccc(CCc2ccc(N3C(=O)c4ccccc4C3=O)cc2)cc1	–	5	–	–	–	8	–	4	–	–
CCOc1cc(N2C(=O)c3ccccc3C2=O)ccc1CCc1ccc(C[C@H](CC)C(=O)O)cc1	–	62	–	3.2	1.7	69	1.9	29	–	–

Results, then the compound that gave them:

Activity [1]	Emax [2] [%]	Activity [3]	EC50 [4] [µM]	EC50 [5] [µM]	Emax [6] [%]	EC50 [7] [µM]	Emax [8] [%]	Activity [9]	Activity [10]	SMILES
inactive	49	inactive	9.3	1.4	102	4.8	33	–	–	CCOc1cc(N2C(=O)c3ccccc3C2=O)ccc1CCc1ccc(CC(CC)C(=O)O)cc1 (racemic)
–	7	–	–	–	4	–	4	–	–	O=C(O)CCCCc1ccc(CCc2ccc(N3C(=O)c4ccccc4C3=O)cc2)cc1
–	40	–	12	4.5	103	–	8	–	–	CC[C@H](Cc1ccc(CCc2ccc(N3C(=O)c4ccccc4C3=O)cc2OC)cc1)C(=O)O
inactive	6	inactive	–	–	0	–	0	–	–	O=C(O)CCCCCOc1ccc(CCc2ccc(N3C(=O)c4ccccc4C3=O)cc2)cc1
–	7	–	–	2.5	70	–	8	–	–	CCCOc1cc(N2C(=O)c3ccccc3C2=O)ccc1CCc1ccc(C[C@@H](CC)C(=O)O)cc1
inactive	36	inactive	7.9	1.8	63	3.2	32	–	–	CCCCOc1cc(N2C(=O)c3ccccc3C2=O)ccc1CCc1ccc(CC(CC)C(=O)O)cc1 (stereo not given)
–	21	–	17	14	20	25	7	–	–	CCC(Cc1ccc(CCc2ccc(N3C(=O)c4ccccc4C3=O)cc2O)cc1)C(=O)O (stereo not given)
–	2	–	–	33	14	–	0	–	–	O=C(O)c1ccc(CCc2ccc(N3C(=O)c4ccccc4C3=O)cc2)cc1
–	23	–	6.9	1.1	126	9.7	12	–	–	CCOc1cc(N2C(=O)c3ccccc3C2=O)ccc1CCc1ccc(C[C@@H](CC)C(=O)O)cc1
